According to ChEMBL document CHEMBL1152539, “Synthesis and evaluation of bioactive naphthoquinones from the Brazilian medicinal plant, Tabebuia avellanedae” (Bioorg Med Chem, 2009):
≈ marks a conversion by molar mass, not a printed value.

How the values were obtained:
[1] = Inhibition of 12-O-tetradecanoylphorbol-13-acetate-induced EBV-early antigen activation in human Raji cells after 48 hrs by immunofluorescence technique; type: cell-based, human gammaherpesvirus 4
Method in brief: (§1)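 Raji cells were incubated for 48 h at 37 °C in medium with n-butyric acid (4 mM), TPA (32 pmol) and graded amounts of test compound. Smears were stained for EBV-EA by indirect immunofluorescence, and positive cells were counted among at least 500 cells. Assays were run in triplicate. Activity was expressed relative to the n-butyric acid plus TPA control, set as 100%.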

Raji [2] = assay: Inhibition of 12-O-tetradecanoylphorbol-13-acetate-induced EBV-early antigen activation in human Raji cells assessed as EA induction at 100 molar ratio after 48 hrs by immunofluorescence technique relative to 12-O-tetradecanoylphorbol-13-acetate; type: cell-based; set-up: scale not given: the % may be the effect or the level left; conditions: human gammaherpesvirus 4; method in brief: as §1
[3] = Anticancer activity against DMBA/TPA-induced skin cancer in mouse assessed as incidence of papilloma at 85 nmol administered before TPA challenge measured after 10 weeks; type: functional
Method in brief: (§2)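 Mouse two-stage skin model: DMBA 390 nmol in 0.1 mL acetone applied topically by pipet. One week later, the same skin site was painted with test compound (85 nmol in acetone) or acetone alone, 60 min before TPA (1.7 nmol). Tumor response was scored as the average number of papillomas per mouse and the percentage of mice bearing papillomas.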

Candida albicans = assay: Antimicrobial activity against Candida albicans NBRC1060 after 3-5 days by broth dilution method; conditions: NBRC1060, 3-5 days
Penicillium expansum = assay: Antimicrobial activity against Penicillium expansum NBRC8800 after 3-5 days by broth dilution method; conditions: NBRC8800, 3-5 days
Escherichia coli = assay: Antimicrobial activity against Escherichia coli ATCC 11775 after 24 hrs by broth dilution method; type: functional; conditions: ATCC 11775, 24 h
Method in brief: (§3)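 Modified NCCLS broth dilution. A 50 µL aliquot of bacterial cells (10⁶/mL in 0.85% NaCl) was added to 1 mL Mueller-Hinton broth containing compound over a 0.1–100 range.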

MCF7 = assay: Antiproliferative activity against human MCF7 cells after 72 hrs by trypan blue exclusion assay; type: functional, cell-based; conditions: MCF7, 72 h
Method in brief: (§4)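 Cells were kept in DMEM with 10% fetal serum and exposed to four concentrations of compound for 72 h at 37 °C in humidified 5% CO₂. They were then stained with 0.25% trypan blue for 20 min, and viable cells were counted by light microscopy. IC₅₀ was derived from separate experiments run in triplicate.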

[4] = Anticancer activity against DMBA/TPA-induced skin cancer in mouse assessed as incidence of papilloma at 85 nmol administered before TPA challenge measured after 20 weeks; type: functional; method in brief: as §2
[5] = Antiproliferative activity against human skin fibroblast after 72 hrs by trypan blue exclusion assay; type: cell-based; method in brief: as §4
Bacillus mycoides = assay: Antimicrobial activity against Bacillus mycoides ATCC 11778 after 24 hrs by broth dilution method; type: functional; conditions: ATCC 11778, 24 h; method in brief: as §3
Aspergillus fumigatus [6] = assay: Antimicrobial activity against Aspergillus fumigatus NBRC4400 after 24 hrs by broth dilution method; type: functional; conditions: NBRC4400, 24 h
[7] = Antiproliferative activity against human Hs888Lu cells after 72 hrs by trypan blue exclusion assay; type: cell-based; method in brief: as §4
Bacillus subtilis = assay: Antimicrobial activity against Bacillus subtilis NBRC3134 after 24 hrs by broth dilution method; type: functional; conditions: NBRC3134, 24 h; method in brief: as §3
Salmonella enteritidis = assay: Antimicrobial activity against Salmonella enteritidis OPS10 after 24 hrs by broth dilution method; type: functional, Salmonella enterica subsp. enterica serovar Enteritidis; conditions: Salmonella enterica, OPS10, 24 h; method in brief: as §3
A549 = assay: Antiproliferative activity against human A549 cells after 72 hrs by trypan blue exclusion assay; type: functional, cell-based; conditions: A549, 72 h; method in brief: as §4
Paecilomyces variotii [8] = assay: Antimicrobial activity against Paecilomyces variotii NBRC4855 after 24 hrs by broth dilution method; type: functional; conditions: NBRC4855, 24 h
Staphylococcus aureus = assay: Antimicrobial activity against Staphylococcus aureus NBRC13276 after 24 hrs by broth dilution method; type: functional; conditions: NBRC13276, 24 h; method in brief: as §3
Hepatocyte = assay: Antiproliferative activity against human hepatocytes after 72 hrs by trypan blue exclusion assay; type: cell-based; method in brief: as §4
Raji [9] = assay: Inhibition of 12-O-tetradecanoylphorbol-13-acetate-induced EBV-early antigen activation in human Raji cells assessed as EA induction at 1000 molar ratio after 48 hrs by immunofluorescence technique relative to 12-O-tetradecanoylphorbol-13-acetate; type: cell-based; conditions: human gammaherpesvirus 4; method in brief: as §1
Pseudomonas aeruginosa = assay: Antimicrobial activity against Pseudomonas aeruginosa NBRC13275 after 24 hrs by broth dilution method; type: functional; conditions: NBRC13275, 24 h; method in brief: as §3
[10] = Anticancer activity against DMBA/TPA-induced skin cancer in mouse assessed as incidence of papilloma at 85 nmol administered before TPA challenge measured after 15 weeks; type: functional; method in brief: as §2
Naganishia albida [11] = assay: Antimicrobial activity against Cryptococcus albidus NBRC0378 after 24 hrs by broth dilution method; type: functional; conditions: NBRC0378, 24 h
Saccharomyces cerevisiae [12] = assay: Antimicrobial activity against Saccharomyces cerevisiae NBRC10114 after 3-5 days by broth dilution method; conditions: NBRC10114, 3-5 days
Raji [13] = assay: Inhibition of 12-O-tetradecanoylphorbol-13-acetate-induced EBV-early antigen activation in human Raji cells assessed as EA induction at 10 molar ratio after 48 hrs by immunofluorescence technique relative to 12-O-tetradecanoylphorbol-13-acetate; type: cell-based; set-up: scale not given: the % may be the effect or the level left; conditions: human gammaherpesvirus 4; method in brief: as §1
[14] = Anticancer activity against DMBA/TPA-induced skin cancer in mouse assessed as number of papillomas per mouse at 85 nmol administered before TPA challenge measured after 20 weeks; type: functional; method in brief: as §2
[15] = Antiproliferative activity against human SVCT-M12 cells after 72 hrs by trypan blue exclusion assay; type: cell-based; conditions: SVCT-M12, 72 h; method in brief: as §4
[16] = Cytotoxicity against human Raji cells assessed as cell viability at 1000 molar ratio after 48 hrs by trypan blue staining; type: cell-based; conditions: read-out: Activity
Method in brief: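 Raji cells were exposed for 48 h at 37 °C to n-butyric acid (4 mM), TPA (32 pmol) and test compound, as in the EBV-EA induction setup. Viability of the treated cells was then measured by trypan blue staining.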

Raji [17] = assay: Inhibition of 12-O-tetradecanoylphorbol-13-acetate-induced EBV-early antigen activation in human Raji cells assessed as EA induction at 500 molar ratio after 48 hrs by immunofluorescence technique relative to 12-O-tetradecanoylphorbol-13-acetate; type: cell-based; set-up: scale not given: the % may be the effect or the level left; conditions: human gammaherpesvirus 4; method in brief: as §1
Aspergillus fumigatus [18] = assay: Antimicrobial activity against Aspergillus fumigatus NBRC4400 after 3-5 days by broth dilution method; conditions: NBRC4400, 3-5 days
Paecilomyces variotii [19] = assay: Antimicrobial activity against Paecilomyces variotii NBRC4855 after 3-5 days by broth dilution method; conditions: NBRC4855, 3-5 days
PC-3 = assay: Antiproliferative activity against human PC3 cells after 72 hrs by trypan blue exclusion assay; type: functional, cell-based; conditions: PC-3, 72 h; method in brief: as §4
Naganishia albida [20] = assay: Antimicrobial activity against Cryptococcus albidus NBRC0378 after 3-5 days by broth dilution method; conditions: NBRC0378, 3-5 days
Saccharomyces cerevisiae [21] = assay: Antimicrobial activity against Saccharomyces cerevisiae NBRC10114 after 24 hrs by broth dilution method; type: functional; conditions: NBRC10114, 24 h

Row | Compound | IC50 [1] [mol ratio/32 pmol TPA] | Activity (Raji [2]) [%] | Activity [3] [%] | MIC (Candida albicans) [µg/mL] | MIC (Penicillium expansum) [µg/mL] | MIC (Escherichia coli) [µg/mL] | IC50 (MCF7) [µM] | Activity [4] [%] | MIC (Bacillus mycoides) [µg/mL] | EC50 [7] [µM] | MIC (Bacillus subtilis) [µg/mL] | MIC (Salmonella enteritidis) [µg/mL] | IC50 (A549) [µM] | MIC (Staphylococcus aureus) [µg/mL] | EA induction relative to TPA control (Raji [9]) [%] | MIC (Pseudomonas aeruginosa) [µg/mL] | Activity (Raji [13]) [%] | EC50 [15] [µM] | viability at 48 h, 1000 molar ratio [16] [%] | Activity (Raji [17]) [%] | other results
1 | C[C@H](O)c1cc2c(o1)C(=O)c1cccc(O)c1C2=O | 33.2 | 16.9 | 7 | 25 (≈ 96.8 µM) | 25 (≈ 96.8 µM) | > 100 | 0.51 | 67 | 0.78 (≈ 3.02 µM) | 5.51 | 0.78 (≈ 3.02 µM) | > 100 | 0.78 | 3.13 (≈ 12.1 µM) | 0 | > 100 | 50 | 3.36 | 60 | 4.4 | EC50 [5]: 11.1 µM; MIC (Aspergillus fumigatus [6]): 12.5 µg/mL (≈ 48.4 µM); MIC (Paecilomyces variotii [8]): 25 µg/mL (≈ 96.8 µM); EC50 (Hepatocyte): 11.1 µM; Activity [10]: 47%; MIC (Naganishia albida [11]): 1.56 µg/mL (≈ 6.04 µM); MIC (Saccharomyces cerevisiae [12]): 3.13 µg/mL (≈ 12.1 µM); Activity [14]: 3.9
2 | C[C@@H](O)c1cc2c(o1)C(=O)c1cccc(O)c1C2=O | 38.9 | 24.7 | 7 | 25 (≈ 96.8 µM) | 25 (≈ 96.8 µM) | > 100 | – | 67 | 0.78 (≈ 3.02 µM) | – | 0.78 (≈ 3.02 µM) | > 100 | – | 3.13 (≈ 12.1 µM) | 0 | > 100 | 59.4 | – | 70 | 9.7 | EC50 [5]: 39.7 µM; MIC (Aspergillus fumigatus [18]): 12.5 µg/mL (≈ 48.4 µM); MIC (Paecilomyces variotii [19]): 25 µg/mL (≈ 96.8 µM); EC50 (Hepatocyte): 29.8 µM; Activity [10]: 47%; MIC (Naganishia albida [11]): 1.56 µg/mL (≈ 6.04 µM); MIC (Saccharomyces cerevisiae [12]): 3.13 µg/mL (≈ 12.1 µM); Activity [14]: 3.9
3 | C[C@H](O)c1cc2c(o1)C(=O)c1c(O)cccc1C2=O | 271 | 58.2 | – | 25 (≈ 96.8 µM) | 50 (≈ 194 µM) | > 100 | 2.61 | – | 1.56 (≈ 6.04 µM) | 14.6 | 1.56 (≈ 6.04 µM) | > 100 | 4.31 | 6.25 (≈ 24.2 µM) | 7.4 | > 100 | 80.5 | 14.6 | 60 | 26.5 | IC50 (PC-3): 1.57 µM; MIC (Naganishia albida [20]): 1.56 µg/mL (≈ 6.04 µM); MIC (Aspergillus fumigatus [18]): 25 µg/mL (≈ 96.8 µM); MIC (Paecilomyces variotii [19]): 50 µg/mL (≈ 194 µM); MIC (Saccharomyces cerevisiae [21]): 3.13 µg/mL (≈ 12.1 µM)
4 | CC(=O)c1cc2c(o1)C(=O)c1c(O)cccc1C2=O | 40.1 | 27.5 | – | – | – | – | 2.61 | – | – | 14.6 | – | – | 4.31 | – | 0 | – | 60.3 | 11.7 | 70 | 8.3 | IC50 (PC-3): 3 µM
5 | CC1(C)S[C@@H]2[C@H](NC(=O)Cc3ccccc3)C(=O)N2[C@H]1C(=O)O [PENICILLIN G] | – | – | – | – | – | – | – | – | 1.56 (≈ 4.67 µM) | – | 0.39 (≈ 1.17 µM) | – | – | 0.39 (≈ 1.17 µM) | – | – | – | – | – | – | –
